Reference: ChEMBL document CHEMBL4765334, “Chemical profiling of HIV-1 capsid-targeting antiviral PF74” (Eur J Med Chem, 2020)
pEC50: −log10 of the molar value.

What was measured:
[1] = Metabolic stability at phase 1 in mouse liver microsomes assessed as half life at 1 uM by LC-MS/MS analysis; assay type: ADME, Microsome; details: for half-life at 1 µM: liver microsomes
[2] = Metabolic stability at phase 1 in human liver microsomes assessed as half life at 1 uM by LC-MS/MS analysis; assay type: ADME, Microsome
[3] = tested on: Human immunodeficiency virus 1; experiment: Binding affinity to covalently-crosslinked hexameric HIV1 capsid protein A14C/E45C/W184A/M185A mutant expressed in Escherichia coli BL21(DE3)RIL assessed as change in melting temperature at 20 uM incubated for 30 mins by thermal shift dye based fluorescence analysis
Outline: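 Thermal shift: 15 μM CA121 in 50 mM sodium phosphate pH 8.0 with Sypro Orange and compound at 20 μM final or DMSO control. Heated 25 to 95 °C at 0.2 °C/10 s; fluorescence Ex 475–500, Em 520–590 nm. ΔTm = Tm(compound) − T0(DMSO) for CA hexamer melting.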

[4] = Stability of the compound in mouse plasma assessed as half life incubated for 3 hrs by LC-MS/MS analysis; assay type: ADME, cell-free
[5] = Stability of the compound in human plasma assessed as half life incubated for 3 hrs by LC-MS/MS analysis; assay type: ADME, cell-free
[6] = tested on: Human immunodeficiency virus 1; experiment: Antiviral activity against HIV1 NL4-3 infected in human TZM-GFP cells assessed as number of GFP positive cells incubated for 48 hrs by imaging reader; assay type: functional, organism-based; details: Human immunodeficiency virus 1, NL4-3, TZM
Outline: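 TZM-GFP cells seeded 1 × 10^4/well and given increasing compound concentrations 24 h later; infected with HIV-1 NL4-3 (MOI = 1) after a further 24 h. Read-out after 48 h: GFP-positive cell counts (LTR-driven) versus DMSO controls. EC50 fitted as log(inhibitor) vs normalized response, variable slope, per experiment and averaged; mean ± SD, duplicates, at least two independent experiments.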

TZM = experiment: Cytotoxicity against human TZM-GFP cells incubated for 72 hrs by XTT assay; assay type: cell-based; details: tzm, 72 h
Outline: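 TZM-GFP cells seeded at 1 × 10^4 per well and exposed continuously to increasing compound concentrations for 72 h. Viable cell number read by XTT proliferation kit. CC50 fitted as log(inhibitor) vs normalized response, variable slope, per independent assay and averaged. Run in duplicate, at least two independent experiments, reported as mean ± standard deviation.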

SMILES	t1/2 ([1]; microsomes, 1 µM) [min]	t1/2 [2] [min]	ΔTm [3] [°C]	t1/2 [4] [min]	t1/2 [5] [min]	pEC50 [6]	half-life at 1 µM [1] [min]	CC50 (TZM) [µM]
CN(C(=O)[C@H](Cc1ccccc1)NC(=O)Cc1c[nH]c2ccccc12)c1ccc(Cl)nc1	0.7	2.1	4.9	> 360	> 360	6.59		
CCn1cc(CC(=O)N[C@@H](Cc2ccccc2)C(=O)N(C)c2ccc(F)cc2)c2ccccc21		1.3	7.1	> 360	> 360	6.57	0.5	18
CCn1cc(CC(=O)N[C@@H](Cc2ccccc2)C(=O)N(C)c2ccccc2)c2ccccc21		0.9	6.7	> 360	> 360	6.51	0.5	23
CCn1c(C)c(CC(=O)N[C@@H](Cc2ccccc2)C(=O)N(C)c2ccc(Cl)cc2)c2ccccc21			11.9			6.62		27
O=C(Cc1c[nH]c2ccccc12)N[C@@H](Cc1ccccc1)C(=O)Nc1cccc(-c2nnn[nH]2)c1			-0.7			< 4.70		> 100
CN(C(=O)[C@H](Cc1ccccc1)NC(=O)Cc1c[nH]c2ccccc12)c1cccc(Br)c1			3.5			5.70		< 50
Cc1[nH]c2ccccc2c1CC(=O)N[C@@H](Cc1ccccc1)C(=O)N(C)c1cccnn1			3.2			5.43		> 100
O=C(Cc1c[nH]c2ccccc12)N[C@@H](Cc1ccccc1)C(=O)Nc1ccc2ncsc2c1			0			< 4.70		68
O=C(Cc1c[nH]c2ccccc12)N[C@@H](Cc1ccccc1)C(=O)Nc1cccnn1			0.8			< 4.70		> 100
O=C(Cc1c[nH]c2ccccc12)N[C@@H](Cc1ccccc1)C(=O)NC(c1ccccc1)c1ccccc1			-1.6			< 4.70		> 100
Cc1[nH]c2ccccc2c1CC(=O)N[C@@H](Cc1ccccc1)C(=O)Nc1ccc(C#N)cc1			-0.6			< 4.70		> 100
O=C(Cc1c[nH]c2ccccc12)N[C@@H](Cc1ccccc1)C(=O)Nc1ccccc1			0			< 4.70		96
Cc1cc(N(C)C(=O)[C@H](Cc2ccccc2)NC(=O)Cc2c(C)[nH]c3ccccc23)n[nH]1			0			< 4.70		< 100
Cc1ccc(N(C)C(=O)[C@H](Cc2ccccc2)NC(=O)Cc2c(C)n(C(C)C)c3ccccc23)cc1			8.4			6.20		10
Cc1cc(NC(=O)[C@H](Cc2ccccc2)NC(=O)Cc2c[nH]c3ccccc23)n[nH]1			0			< 4.70		> 100
CCn1c(C)c(CC(=O)N[C@@H](Cc2ccccc2)C(=O)N(C)c2cccc(Cl)c2)c2ccccc21			9.2			6.31		16
Cc1c(CC(=O)N[C@@H](Cc2ccccc2)C(=O)N(C)c2ccc(Cl)cc2)c2ccccc2n1C(C)C			8.5			6.82		14
CCn1cc(CC(=O)N[C@@H](Cc2ccccc2)C(=O)N(C)c2cccc(Cl)c2)c2ccccc21			5.8			5.70		20
CC(C)n1cc(CC(=O)N[C@@H](Cc2ccccc2)C(=O)N(C)c2ccc(Cl)cc2)c2ccccc21			7.1			6.49		10
Cc1[nH]c2ccccc2c1CC(=O)N[C@@H](Cc1ccccc1)C(=O)NC(c1ccccc1)c1ccccc1			0			< 4.70		> 100
Cc1cc(NC(=O)[C@H](Cc2ccccc2)NC(=O)Cc2c(C)[nH]c3ccccc23)n[nH]1			0			< 4.70		> 100
Cc1[nH]c2ccccc2c1CC(=O)N[C@@H](Cc1ccccc1)C(=O)NCc1cccc2[nH]ccc12			0			< 4.70		36
Cc1[nH]c2ccccc2c1CC(=O)N[C@@H](Cc1ccccc1)C(=O)Nc1cccc(C#N)c1			-0.5			< 4.70		> 100
Cc1[nH]c2ccccc2c1CC(=O)N[C@@H](Cc1ccccc1)C(=O)Nc1ccccc1			0.7			< 4.70		40
CCN(C(=O)[C@H](Cc1ccccc1)NC(=O)Cc1c(C)n(CC)c2ccccc12)c1ccccc1			10			6.25		20
O=C(Cc1c[nH]c2ccccc12)N[C@@H](Cc1ccccc1)C(=O)NCc1cccc2[nH]ccc12			0.5			< 4.70		< 100

SMILES	t1/2 ([1]; microsomes, 1 µM) [min]	t1/2 [2] [min]	ΔTm [3] [°C]	t1/2 [4] [min]	t1/2 [5] [min]	pEC50 [6]	half-life at 1 µM [1] [min]	CC50 (TZM) [µM]
Cc1c(CC(=O)N[C@@H](Cc2ccccc2)C(=O)N(C)c2cccc(F)c2)c2ccccc2n1C(C)C			7			6.54		17
Cc1[nH]c2ccccc2c1CC(=O)N[C@@H](Cc1ccccc1)C(=O)Nc1nc2ccccc2[nH]1			-0.6			4.96		15
CC(C)n1cc(CC(=O)N[C@@H](Cc2ccccc2)C(=O)N(C)c2cccc(Cl)c2)c2ccccc21			4.5			5.89		13
Cc1[nH]c2ccccc2c1CC(=O)N[C@@H](Cc1ccccc1)C(=O)Nc1cccnn1			0			< 4.70		> 100
Cc1[nH]c2ccccc2c1CC(=O)N[C@@H](Cc1ccccc1)C(=O)Nc1ccc2ncsc2c1			1.4			5.00		49
CCn1c(C)c(CC(=O)N[C@@H](Cc2ccccc2)C(=O)N(C)c2ccc(C)cc2)c2ccccc21			11			6.64		18
CCn1cc(CC(=O)N[C@@H](Cc2ccccc2)C(=O)N(C)c2ccc(C)cc2)c2ccccc21			8.6			6.47		14
Cc1[nH]c2ccccc2c1CC(=O)N[C@@H](Cc1ccccc1)C(=O)N(C)c1cccnc1			0			< 4.70		> 100
CN(C(=O)[C@H](Cc1ccccc1)NC(=O)Cc1c[nH]c2ccccc12)c1ccc(Cl)cc1			4.6			6.35		< 50
CN(C(=O)[C@H](Cc1ccccc1)NC(=O)Cc1c[nH]c2ccccc12)c1cccnc1			-0.8			< 4.70		> 100
Cc1[nH]c2ccccc2c1CC(=O)N[C@@H](Cc1ccccc1)C(=O)N(C)c1ccccc1			7.4		> 360	6.21	0.6	
CCn1c(C)c(CC(=O)N[C@@H](Cc2ccccc2)C(=O)N(C)c2cccc(F)c2)c2ccccc21			10.8			6.48		20
O=C(Cc1c[nH]c2ccccc12)N[C@@H](Cc1ccccc1)C(=O)O			-0.6			< 4.70		> 50
Cc1[nH]c2ccccc2c1CC(=O)N[C@@H](Cc1ccccc1)C(=O)Nc1ccc(Cl)cc1			0			< 4.70		> 100
CCn1cc(CC(=O)N[C@@H](Cc2ccccc2)C(=O)N(C)c2cccc(F)c2)c2ccccc21			5.9			6.08		31
Cc1[nH]c2ccccc2c1CC(=O)N[C@@H](Cc1ccccc1)C(=O)N(C)c1cccc(F)c1			6.2			6.16		> 50
CCN(C(=O)[C@H](Cc1ccccc1)NC(=O)Cc1cn(C(C)C)c2ccccc12)c1ccccc1			5.7			6.06		15
Cc1[nH]c2ccccc2c1CC(=O)N[C@@H](Cc1ccccc1)C(=O)N(C)c1cccc(C(F)(F)F)c1			5.4			6.24		18
O=C(Cc1c[nH]c2ccccc12)N[C@@H](Cc1ccccc1)C(=O)Nc1nc2ccccc2[nH]1			-0.6			< 4.70		44
CN(C(=O)[C@H](NC(=O)Cc1c[nH]c2ccccc12)c1ccccc1)c1ccccc1			1.5			< 4.70		> 50
CCN(C(=O)[C@H](Cc1ccccc1)NC(=O)Cc1c[nH]c2ccccc12)c1ccccc1			6.4			6.36		70
Cc1c(CC(=O)N[C@@H](Cc2ccccc2)C(=O)N(C)c2cccc(Cl)c2)c2ccccc2n1C(C)C			5.5			6.44		14
CCn1cc(CC(=O)N[C@@H](Cc2ccccc2)C(=O)N(C)c2ccc(Cl)cc2)c2ccccc21			8.6			6.60		16
CC(C)n1cc(CC(=O)N[C@@H](Cc2ccccc2)C(=O)N(C)c2cccc(F)c2)c2ccccc21			5.8			6.49		12
Cc1[nH]c2ccccc2c1CC(=O)N[C@@H](Cc1ccccc1)C(=O)NC12CC3CC(CC(C3)C1)C2			-0.8			< 4.70		> 100
